Compound activity (PubChem)
Sampled rows, rich in hits. Any-hit rate of the full collection: about 3.5%.
MrgX1 ag: human MrgX1 receptor agonism, primary screen. 0.44% of 310,000 active. B-score at 10 µM. MrgX1-HEK293 cells, Fluo-4 calcium fluorescence, agonist mode; hits give high values. Q96LB2;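 active means calcium response B-score plate-corrected fluorescence ratio at least 3 library SD, with starting fluorescence B-score inside 5 SD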
Target sequence (Q96LB2 whole entry, looked up): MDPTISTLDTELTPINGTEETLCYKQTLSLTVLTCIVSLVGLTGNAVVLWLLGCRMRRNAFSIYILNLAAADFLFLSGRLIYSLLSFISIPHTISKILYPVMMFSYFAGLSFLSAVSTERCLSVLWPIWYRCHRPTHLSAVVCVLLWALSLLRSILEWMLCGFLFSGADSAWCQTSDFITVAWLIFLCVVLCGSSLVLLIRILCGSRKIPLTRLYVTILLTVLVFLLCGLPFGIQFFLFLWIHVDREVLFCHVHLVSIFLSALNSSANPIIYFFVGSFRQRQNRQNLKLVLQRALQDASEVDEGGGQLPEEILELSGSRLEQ
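System: HEK293 cells stably expressing human MrgX1 receptor; Dosing: test compound in the initial addition of three; Schedule: overnight plating, then 30 min 37 °C plus 30 min room-temperature dye loading; Detection: kinetic calcium dye fluorescence, Fluo-4 NW; Controls: per-plate positive and negative controls for Z′ factor.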
RGS4 pot: RGS4 potentiation or activation; HEK293 M3R/inducible RGS4, carbachol calcium flux Fluo4; hits give low values; B-score at 10 µM; 0.92% of 310,000 active; AID 463111;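 active means B-score of the integrated calcium signal more than 4 SD below the library mean, with starting fluorescence not abnormally high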;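 further: negative B-score means reduced calcium response which marks RGS4 activation or potentiation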
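test system = HEK293 cells with stable M3R and inducible RGS4 | schedule = recording 10 s baseline at 1 Hz, 100 s post-agonist | technique = Fluo4-AM (2 µM) calcium-flux fluorescence, kinetic read | measure = Agonist-evoked peak-minus-minimum fluorescence over baseline, integrated ratio, B score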
MrgX1 PAM: human MrgX1 positive allosteric modulation, primary screen; Q96LB2; MrgX1-HEK293, Fluo-4 calcium flux, FDSS; hits give high values; B-score at 10 µM; 0.63% of 310,000 active; AID 588675;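 active means plate-corrected calcium response at least 3 library SD above typical, normal starting fluorescence, not activating the receptor alone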;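 further: compound read alongside a low EC10 to EC30 dose of BAM8-22 agonist; peak minus trough fluorescence over baseline measured at the second addition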
MrgX1 antag: human MrgX1 receptor antagonism, primary screen; MRGX1-HEK293 calcium flux, Fluo-4, BAM8-22 antagonism; hits give low values; Q96LB2; AID 588676; 1.3% of 310,000 active; B-score at 10 µM;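 active means calcium-response B-score plate-corrected more than 3 library SD below zero, starting fluorescence within 5 deviations, no agonist response on first addition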;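 further: peak minus trough fluorescence over baseline after final BAM8-22 challenge near maximal dose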
RGS4 inh: inhibitors of human RGS4; P49798; HEK293 M3R/RGS4 inducible, Fluo-4 calcium flux; hits give high values; triggered by carbachol at its EC20; B-score at 10 µM; 0.45% of 310,000 active; AID 463165;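 active means B-score, a plate-corrected calcium signal, over three deviations above library mean, with baseline fluorescence within five deviations of library mean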;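 further: RGS4 expression induced by doxycycline in cells with stable M3 receptor; B-score is computed from the integrated fluorescence ratio over baseline after carbachol; higher B-score means a larger calcium signal and so more RGS4 inhibition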
Target sequence (P49798 whole entry, looked up): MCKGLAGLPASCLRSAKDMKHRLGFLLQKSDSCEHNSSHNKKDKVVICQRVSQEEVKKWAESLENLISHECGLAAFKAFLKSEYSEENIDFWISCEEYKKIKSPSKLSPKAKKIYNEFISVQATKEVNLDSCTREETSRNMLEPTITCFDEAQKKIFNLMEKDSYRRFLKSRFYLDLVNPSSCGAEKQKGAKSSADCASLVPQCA
MrgX1 PAM conf: human MrgX1 positive allosteric modulation, re-confirmation. shares compounds with MrgX1 PAM. MrgX1-HEK293, Fluo-4 calcium fluorescence, FDSS. activation (ratio percentage), % at 10 µM. 13% of 1,200 active. AID 602413;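 active means ratio at least 3 SD above the weak peptide control, stable starting fluorescence, no direct agonism earlier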;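 further: compound followed by low BAM8-22 agonist challenge near EC20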
HEK293 Ca flux: counter-screen for MrgX1 antagonists: effect in parental HEK293 cells; fluorescence ratio F(max-min)/F0 at 10 µM; shares compounds with MrgX1 antag; AID 624111; 2% of 4,000 active; Fluo-4 calcium fluorescence, FDSS;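 active means duplicate-averaged calcium fluorescence ratio at least three times the standard deviation of buffer wells, a nonspecific response in parental cells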
HEK293 Ca counter: MrgX1 allosteric activator counter-screen hit in parental HEK293 cells; shares compounds with MrgX1 antag; parental HEK293 calcium flux, Fluo-4 fluorescence ratio; hits give high values; fluorescence ratio F(max-min)/F0 at 10 µM; 0.4% of 4,000 active;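 active means calcium fluorescence ratio, averaged over duplicates, at least 3 SD of the buffer-well ratio, meaning a nonspecific response in receptor-free cells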;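 further: untransfected parental HEK293 lacking MrgX1 used as counterscreen for MrgX1 allosteric activators; fluorescence change taken during the second addition on a kinetic imager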
HEK293 Ca cntr2: counter-screen for MrgX1 activators: effect in parental HEK293 cells | 8.7% of 4,000 active | Fluo-4 calcium fluorescence (FDSS); hits give high values | fluorescence ratio F(max-min)/F0 at 10 µM | shares compounds with MrgX1 antag;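 active means calcium fluorescence ratio at least three times the spread of buffer wells, meaning a non-specific response in parental cells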
The depositor's hits bear a star.

Results for CC(C)(C)C1CCCCC1NC(=O)c1ccncc1 (centres undefined) ?
MrgX1 ag: inactive; RGS4 pot: inactive; MrgX1 PAM: inactive; MrgX1 antag: inactive; RGS4 inh: inactive

How did O=C(NCc1ccco1)C1CC(c2cc(C(F)(F)F)cc(C(F)(F)F)c2)=NO1 (centres undefined) do in these assays?
MrgX1 ag: inactive; RGS4 pot: inactive; MrgX1 PAM: inactive; MrgX1 antag: inactive; RGS4 inh: inactive

How did CCOC(=O)C1=C(O)CSC1=Nc1cccc2ccccc12 do in these assays?
MrgX1 ag: inactive; RGS4 pot: inactive; MrgX1 PAM: inactive; MrgX1 antag: inactive; RGS4 inh: inactive

How did COc1ccccc1-n1c(C)cc(/C=C2/C(=N)N3C(=NC2=O)SN=C3S(C)(=O)=O)c1C do in these assays?
MrgX1 ag: inactive; RGS4 pot: inactive; MrgX1 PAM: 21*; MrgX1 antag: inactive; RGS4 inh: inactive; MrgX1 PAM conf: inactive; HEK293 Ca flux: inactive; HEK293 Ca counter: inactive; HEK293 Ca cntr2: inactive

How did CC(=O)Nc1ccc(S(=O)(=O)Nc2ccc(C)c([N+](=O)[O-])c2)cc1 do in these assays?
MrgX1 ag: inactive; RGS4 pot: inactive; MrgX1 PAM: inactive; MrgX1 antag: inactive; RGS4 inh: inactive

What do the screens show for `O=C(CSc1nc2ccccc2[nH]1)NCc1ccc(F)cc1`?
MrgX1 ag: inactive; RGS4 pot: inactive; MrgX1 PAM: 9.5*; MrgX1 antag: inactive; RGS4 inh: inactive; MrgX1 PAM conf: inactive; HEK293 Ca flux: inactive; HEK293 Ca counter: inactive; HEK293 Ca cntr2: inactive

Results for CCc1ccc(S(=O)(=O)NC(=S)NC2CCCCC2)cc1 ?
MrgX1 ag: inactive; RGS4 pot: inactive; MrgX1 PAM: 16*; MrgX1 antag: inactive; RGS4 inh: inactive; MrgX1 PAM conf: inactive; HEK293 Ca flux: inactive; HEK293 Ca counter: inactive; HEK293 Ca cntr2: inactive

How did CNc1nc(Sc2cccc(C(F)(F)F)c2)cc(C(F)(F)F)n1 do in these assays?
MrgX1 ag: inactive; RGS4 pot: inactive; MrgX1 PAM: 10*; MrgX1 antag: inactive; RGS4 inh: inactive; MrgX1 PAM conf: inactive; HEK293 Ca flux: inactive; HEK293 Ca counter: inactive; HEK293 Ca cntr2: inactive

What do the screens show for `Fc1ccccc1NC(=S)N(CCN1CCCCC1)Cc1ccco1`?
MrgX1 ag: inactive; RGS4 pot: inactive; MrgX1 PAM: 11*; MrgX1 antag: inactive; RGS4 inh: inactive; MrgX1 PAM conf: inactive; HEK293 Ca flux: inactive; HEK293 Ca counter: inactive; HEK293 Ca cntr2: inactive

What do the screens show for `CC(NC(=O)C1CCN(S(=O)(=O)c2cccc3cccnc23)CC1)c1ccccc1` (centres undefined)?
MrgX1 ag: inactive; RGS4 pot: inactive; MrgX1 PAM: 6.5*; MrgX1 antag: inactive; RGS4 inh: inactive; MrgX1 PAM conf: inactive; HEK293 Ca flux: inactive; HEK293 Ca counter: inactive; HEK293 Ca cntr2: inactive

What do the screens show for `Cc1c(C)n(CC(O)CN2C(=O)c3ccccc3S2(=O)=O)c2ccccc12` (centres undefined)?
MrgX1 ag: inactive; RGS4 pot: inactive; MrgX1 PAM: 10*; MrgX1 antag: inactive; RGS4 inh: inactive; MrgX1 PAM conf: inactive; HEK293 Ca flux: inactive; HEK293 Ca counter: inactive; HEK293 Ca cntr2: inactive

How did CCC(Sc1nc2ccccc2c(=O)n1CCN1CCOCC1)C(=O)NCc1cccnc1 (centres undefined) do in these assays?
MrgX1 ag: inactive; RGS4 pot: inactive; MrgX1 PAM: 6.6*; MrgX1 antag: inactive; RGS4 inh: inactive; MrgX1 PAM conf: inactive; HEK293 Ca flux: inactive; HEK293 Ca counter: inactive; HEK293 Ca cntr2: 47*

What do the screens show for `Cc1ccc(C(=O)N2CCCC(CCC(=O)N3CCN(c4ccccn4)CC3)C2)cc1C` (centres undefined)?
MrgX1 ag: inactive; RGS4 pot: inactive; MrgX1 PAM: 7.8*; MrgX1 antag: inactive; RGS4 inh: inactive; MrgX1 PAM conf: inactive; HEK293 Ca flux: inactive; HEK293 Ca counter: inactive; HEK293 Ca cntr2: inactive
